Compound activity as filed in PubChem BioAssay.
The list is not random: actives were taken first. Their share in the collection is about 1%.
TLR9-MyD88 block: blocks human TLR9 binding to MyD88. CHO BLA complementation TLR9-MyD88, CCF4 FRET ratio. inhibition, % at 4.98 µM. actives 0.21% (n = 340,000). AID 504734;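 active means inhibition above the mean over all tested compounds plus 3 SD, cut at about 21% in these data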;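 further: 0% = DMSO only wells and 100% = clavulanate BLA inhibitor control wells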
TLR4-MyD88 BLA: inhibitors of human TLR4-MyD88 binding; O00206+Q99836; HeLa CL3-4 TLR4/MyD88 BLA complementation, FRET ratio; inhibition, % at 8.4 µM; actives 0.18% (n = 200,000); in the data active means inhibition above about 25%;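 further: 0% = vehicle and 100% = reference inhibitor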
Hsp70 activator: transcriptional activators of Hsp70; HeLa Hsp70 promoter luciferase reporter, luminescence; scaled: vehicle 0, proteasome-inhibitor control 100%; activation, % at 10 µM; actives 0.04% (n = 200,000);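 active means activation above the mean across all tested compounds plus 3 SD, cutoff set per campaign, cut at about 5.5% in these data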;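 further: 100% = MG132 at 30 µM as the positive control and 0% = DMSO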
MT stabilizer: microtubule stabilization, imaging screen. HeLa tubulin immunostaining HCS, 24 h; share of cells brighter than vehicle mean+2SD. % tubulin-high responders, % at 10 µM. actives 0.83% (n = 200,000). AID 2205;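 active means plate Z-score above 3 for both tubulin-high and condensed-nucleus cell shares, with cell loss under 80%, at 10 µM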;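 further: anti alpha tubulin signal scored within the nucleus-defined area of each cell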
b-catenin transl: beta-catenin nuclear translocation modulation; HeLa beta-catenin nuclear translocation, immunofluorescence imaging; nuclear translocation activity, % at 5 µM; actives 0.3% (n = 190,000); AID 1665;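 active means nuclear translocation activity above 50% at 5 µM, with a well cell count of 50 or more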;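 further: per-cell ratio of nuclear to cytoplasmic median beta-catenin stain intensity; plate controls were DMSO negative control for no effect and GSK-3 inhibitor IX positive control for full effect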
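System: HeLa cells, endogenous beta-catenin; compound dosing: 5 µM primary single dose, 0.1% DMSO, 0.02–20 µM confirmation series; incubation: 24 h compound exposure at 37°C, 5% CO2; signal: beta-catenin immunofluorescence imaging with DAPI; evaluation: % activation, nuclear-to-cytoplasmic median beta-catenin signal ratio per cell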
NOD2 RIPK2 PPI: inhibitors of human NOD2-RIPK2 interaction; inhibition, % at 4.98 µM; O43353; actives 0.38% (n = 360,000); CHO BLA complementation NOD2-RIPK2, CCF4 ratio; in the data active means inhibition above about 21%;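 further: 0% = vehicle only and 100% = reference blocker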
Target sequence (O43353 whole entry, looked up): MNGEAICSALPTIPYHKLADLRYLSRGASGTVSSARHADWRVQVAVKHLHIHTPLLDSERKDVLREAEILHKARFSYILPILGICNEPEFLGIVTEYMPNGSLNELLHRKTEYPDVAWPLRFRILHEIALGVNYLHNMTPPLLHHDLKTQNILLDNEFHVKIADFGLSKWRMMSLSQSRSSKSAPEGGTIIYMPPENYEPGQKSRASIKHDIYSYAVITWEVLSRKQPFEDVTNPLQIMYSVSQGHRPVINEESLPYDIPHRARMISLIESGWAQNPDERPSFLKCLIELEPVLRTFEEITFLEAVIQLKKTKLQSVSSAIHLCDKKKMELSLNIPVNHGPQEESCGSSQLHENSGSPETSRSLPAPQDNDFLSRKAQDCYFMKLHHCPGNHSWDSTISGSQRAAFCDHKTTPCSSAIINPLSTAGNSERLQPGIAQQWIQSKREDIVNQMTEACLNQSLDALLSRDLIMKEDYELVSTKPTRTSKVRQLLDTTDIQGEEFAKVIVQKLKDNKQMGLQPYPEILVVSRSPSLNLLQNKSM
Starred values were filed as active, the others as inactive; . = not tested or not shown.

SMILES	TLR9-MyD88 block	TLR4-MyD88 BLA	Hsp70 activator	MT stabilizer	b-catenin transl	NOD2 RIPK2 PPI
Cc1oc(-c2cccs2)cc1C(=O)N1CCCC(C)(C(=O)O)C1 (stereo unspecified)	.	.	.	.	.	1
CC(C)(C)c1nc2ccccc2c2nnc(SCC(=O)Nc3nccs3)n12	1	-8	0	42*	40	-12
COc1cc(C2Nc3ccc4ncccc4c3C3=C2C(=O)CCC3)cc(OC)c1OC (stereo unspecified)	-5	1	0	6	2	-1
COc1ccc(CN2C[C@@H](CO)O[C@@H](n3cnc4c(NC5CCC5)ncnc43)C2)cc1	.	.	.	.	.	11
Cc1cc(NC(=O)CSc2nc(-c3ccco3)cc(C(F)(F)F)n2)no1	1	-3	0	39*	4	12
COc1ccc(Br)cc1/C=C/C(=O)c1ccc(NC(C)=O)cc1	5	13	1	8	52*	0
O=C1/C(=C/c2ccc(N3CCOCC3)o2)SC(=Nc2ccccc2)N1CCc1c[nH]c2ccccc12	14	14	0	6	0	47*
COc1ccccc1N1CCN(C(=O)C2c3ccccc3Oc3ccccc32)CC1	5	-4	0	26*	95*	13
CC(=O)Cc1nsc(NC(=O)c2ccc(-c3cc(Cl)ccc3Cl)o2)n1	7	1	0	26*	132*	-3
C=C(C)COc1ccc(-c2[nH]ncc2-c2ccc(OC)c(OC)c2)c(O)c1	2	5	0	58*	-1	-2
O=C(Nc1ccccc1Br)C1CC(=O)N(c2ccc3c4c(cccc24)CC3)C1 (stereo unspecified)	11	3	0	38*	4	3
Cc1nc2cc(C(=O)N3c4ccccc4CC3C)ccc2s1 (stereo unspecified)	-9	7	0	26*	47	-11
CCOc1ccc(C(=S)N2CCCC2)c(OCC)c1	-1	.	.	.	.	-2
O=C(CNC(=O)c1ccc2c(c1)OCO2)N/N=C(Br)/C=C/c1ccccc1	3	-5	0	19*	-1	-7
COc1ccccc1Nc1ncc(-c2cccs2)s1	-4	10	0	6	107*	0
O=S(=O)(c1cccs1)N1CCN(CC(O)COC2CCCc3ccccc32)CC1 (stereo unspecified)	1	1	0	3	-3	-1
O=C1NC2c3ccccc3C(=O)N2c2c1cnn2-c1ccccc1 (stereo unspecified)	3	10	0	11*	-2	-5
N#CC1(NC(=O)CN2C(=O)NC3(CCCCCC3)C2=O)CCCCC1	9	.	.	.	.	-9
CCCS(=O)(=O)NC(=O)C1(C)CCN(C(=O)c2cc(F)cc(F)c2)C1 (stereo unspecified)	.	.	.	.	.	-4
CC(=O)Oc1ccc(C#C/C=C2\c3ccccc3C(=O)N2c2ccccc2)cc1	4	.	.	.	.	4
COc1ccccc1-c1nnc2sc(-c3ccc(N(C)C)cc3)nn12	1	-6	0	8	74*	20
COc1ccc2nc(C)cc(SCC(=O)N/N=C/c3cccc4ccccc34)c2c1	0	-1	0	41	77*	4
COc1cccc(C(=O)NCCS(=O)(=O)N2CCC(C)CC2)c1	-4	.	.	.	.	1
O=C(O)C(=O)/C(=C\c1cccc2ccccc12)c1ccc2ccccc2n1	-4	3	0	41*	.	-15
Cc1nn(-c2ccccc2)c(C)c1NC(=O)COc1ccc(C#N)cc1	-1	-11	0	4	4	-12
SMILES	TLR9-MyD88 block	TLR4-MyD88 BLA	Hsp70 activator	MT stabilizer	b-catenin transl	NOD2 RIPK2 PPI
O=C(CSc1nc(=O)n2ccccc2n1)N1CCCCCC1	8	.	.	.	.	15
O=C(OCc1ccc(F)cc1)c1ccc2c(c1)-c1ccccc1C2=O	4	-4	0	2	2	-8
O=S(=O)(c1cc(Br)ccc1Br)N1CCCCCC1	0	.	.	.	.	-7
O=[N+]([O-])c1ccc(Nc2nccc(Cl)n2)cc1	.	.	.	.	.	-3
Cc1ccc(N=C2NC(=O)/C(=C\c3ccc(C)s3)S2)cc1	-1	-7	0	6.3*	2	-4
CCCC(=O)NC(NC(=S)Nc1c(C)n(C)n(-c2ccccc2)c1=O)C(Cl)(Cl)Cl (stereo unspecified)	-2	8	0	1	-1	-2
O=c1c2ccccc2nc(/C=C/c2cc(Br)ccc2O)n1CCO	3	.	.	.	.	10
Cc1cc(C)cc(N=Cc2[nH]c3ccc(Br)c(Cl)c3c2O)c1	-5	-6	0	31*	-1	-5
O=C(N/N=C/c1ccccc1Cl)c1[nH]c2ccc(Br)cc2c1-c1ccccc1	-3	15	0	7	94*	15
CCOC(=O)CCc1nc2ccccc2[nH]1	-5	1	0	3	0	-6
CCOC(=O)[C@H]1[C@H]2COc3cc(OC)ccc3[C@@H]2N2C(=O)N(c3ccc(Cl)cc3)C(=O)[C@@]12C	-2	.	.	.	.	-19
C=CCOc1ccc(C2C(C#N)=C(N)N(Nc3ccccc3)C3=C2C(=O)CC(C)(C)C3)cc1OC (stereo unspecified)	5	7	0	32*	2	2
COc1ccc(-c2nc3ccc(N4CCCC4)cc3c(=O)[nH]2)cc1OC	0	-2	0	15*	-1	6
C=CCn1c(SCc2cc(C(C)=O)ccc2OCC)nc2ccccc2c1=O	-5	7	0	18*	98*	8
Cc1[nH]nc(SCC(=O)NC2CCCCC2)c1[N+](=O)[O-]	-1	-4	0	1	-2	4
COCCNC(=O)C1(C)CCCN(C(=O)c2cc(OC)c(OC)c(OC)c2)C1 (stereo unspecified)	.	.	.	.	.	0
Cc1ccc(COC(=O)c2cc([N+](=O)[O-])ccc2N2CCOCC2)cc1	3	.	.	.	.	14
CSC1=NC(C(Cl)(Cl)Cl)N=C(c2ccc(C)cc2)N1 (stereo unspecified)	6	1	0	8	108*	-3
Cn1cccc1/C=C1/SC(=S)N(CC(=O)O)C1=O	-8	-9	0	3	-1	1
Nc1nn(-c2ccccc2)c(N)c1N=Nc1cccc(F)c1	.	.	.	.	58*	8
Cc1onc(C(=O)Nc2ccc(OC(F)(F)F)cc2)c1[N+](=O)[O-]	3	.	.	.	.	-4
COc1ccc(CCN(C)Cc2c(O)ccc3ccccc23)cc1OC	-8	.	.	.	.	-2
CC(C)(C)NC(=O)C(c1ccccc1)n1c(=O)c(-c2ccco2)nc2ccccc21 (stereo unspecified)	.	.	.	.	.	-6
